pEC50: −log10 of the molar value. Calls of active or inactive are those of the source. No cut-off for these calls is given here.
Experiments:
[1] = molecular target: T1, glucose-dependent insulinotropic receptor (Mesocricetus auratus, UniProt A0A1U8CD06); assay: Agonist activity at GPR119 in glucose-induced golden hamster HIT-T15 cells assessed as increase in insulin secretion after 2 hrs by A1phaLISA; assay type: cell-based
T1 sequence (A0A1U8CD06 whole entry): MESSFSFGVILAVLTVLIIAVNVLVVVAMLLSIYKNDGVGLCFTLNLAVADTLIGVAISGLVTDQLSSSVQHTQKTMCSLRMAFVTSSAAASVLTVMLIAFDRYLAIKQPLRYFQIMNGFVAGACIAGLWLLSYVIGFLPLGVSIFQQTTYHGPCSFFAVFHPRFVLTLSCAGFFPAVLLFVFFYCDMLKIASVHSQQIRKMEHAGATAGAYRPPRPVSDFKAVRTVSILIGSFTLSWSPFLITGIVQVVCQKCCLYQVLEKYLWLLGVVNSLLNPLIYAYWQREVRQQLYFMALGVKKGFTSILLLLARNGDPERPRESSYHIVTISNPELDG
Method in brief: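 HIT-T15 hamster β-cells seeded 5×10^4 cells/well, next day pre-incubated 2 h in KRBH buffer (0.2% BSA). Then exposed to compounds in KRBH with 0.2% fatty acid free BSA and 10 mmol/L glucose for 2 h at 37 °C; secreted insulin in supernatant quantified by AlphaLISA. EC50 reported from n = 2.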

[2] = molecular target: T2, Glucose-dependent insulinotropic receptor (Homo sapiens, UniProt Q8TDV5); assay: Agonist activity at human GPR119 expressed in CHO cells co-expressing cyclic AMP response element incubated for 2 hrs by steady-glo luciferase assay; assay type: cell-based
T2 sequence (Q8TDV5 whole entry): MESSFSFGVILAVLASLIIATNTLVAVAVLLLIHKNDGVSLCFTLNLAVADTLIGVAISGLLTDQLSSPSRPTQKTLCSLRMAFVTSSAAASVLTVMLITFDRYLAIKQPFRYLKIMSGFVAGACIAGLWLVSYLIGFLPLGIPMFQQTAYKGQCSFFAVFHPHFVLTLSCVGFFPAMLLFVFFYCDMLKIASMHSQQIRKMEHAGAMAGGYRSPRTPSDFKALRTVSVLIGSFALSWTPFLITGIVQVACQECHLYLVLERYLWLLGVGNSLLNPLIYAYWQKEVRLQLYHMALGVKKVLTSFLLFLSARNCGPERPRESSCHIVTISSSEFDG
Method in brief: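 CHO cells stably expressing human GPR119, seeded at 10,000 cells/well in MEM α with 500 µg/mL Geneticin overnight, then exposed to graded compound concentrations in MEM α/20 mmol/L HEPES/0.1% BSA for 2 h. cAMP-driven luciferase read with Steady-Glo. Response normalized between vehicle and a 10 µM reference agonist; EC50 as mean of n = 2.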

Rattus norvegicus [3] = assay: Antidiabetic activity in N-STZ 1.5 rat assessed as increase in plasma insulin level at 1 to 3 mg/kg, po pre-treated for 60 mins followed by 1.5 g/kg glucose treatment and measured up to 120 mins by radioimmunoassay; assay type: functional, organism-based; conditions: dose 1-3 mg/kg, time min <=180
Method in brief: (§1)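 Male N-STZ1.5 rats, 25–30 weeks old, fasted overnight, dosed orally with compound or 0.5% methylcellulose vehicle; 60 min later oral glucose load 1.5 g/kg. Tail-vein blood taken pre-dose, at 0, 10, 30, 60 and 120 min; plasma glucose by autoanalyzer, insulin by radioimmunoassay. AUC computed; mean ± SD, n = 6; one-tailed Williams' test.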

Rattus norvegicus [4] = assay: Antidiabetic activity in N-STZ 1.5 rat assessed as reduction in glucose level at 1 mg/kg, po pre-treated for 60 mins followed by 1.5 g/kg glucose treatment and measured up to 120 mins by OGTT; assay type: functional, organism-based; conditions: time min <=180; method in brief: as §1

pEC50 [1]: 7.60 | pEC50 [2]: 7.80
Compound: CC(C)c1noc(N2CCC(Oc3cc(N4CCc5cc(N6CCC[C@H](O)C6=O)ccc54)ncn3)CC2)n1
Activity (Rattus norvegicus [3]): Active | Activity (Rattus norvegicus [4]): Active

— ChEMBL document CHEMBL4715912, “Discovery of a novel series of indolinylpyrimidine-based GPR119 agonists: Elimination of ether-a-go-go-related gene liability using a hydrogen bond acceptor-focused approach” (Bioorg Med Chem, 2021)
